“And” between values parts separate entries of the source, which are not always exact repeats. Identical values can stand only once.
Experiments:
Mus musculus [1] = experiment: Urinary Metabolic (3-hydroxy-N-methylacetaminophen) profile in the mouse 24 hr after dose of 3 mmol/kg of the compound; assay type: ADME, organism-based, Urine; conditions: in vivo
Mus musculus [2] = experiment: Time course of Distribution of Radioactivity in Mice Liver after 3 mmol/kg dose of the Compound after 3 h; assay type: ADME, organism-based; conditions: in vivo
Summary of the method: (§1)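 Groups of 12 mice given [acetyl-14C]-labelled drug ip, 3 mmol/kg (0.45 mCi/mmol), housed individually with urine/feces separation. Four killed at each of 1, 3 and 24 h by exsanguination. Tissues (~100 mg) digested in Soluene 350; blood digested and peroxide-bleached; feces freeze-dried, rehydrated, digested and bleached. Scintillation counting; nmol equiv/mg tissue or per mL blood/urine, means ± SE (N = 4).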

Mus musculus [3] = experiment: Time course of Distribution of Radioactivity in Mice kidney after 3 mmol/kg dose of the Compound after 1 h; assay type: ADME, organism-based; conditions: in vivo; summary of the method: as §1
Mus musculus [4] = experiment: Time course of Distribution of Radioactivity in Mice kidney after 3 mmol/kg dose of the Compound after 24 h; assay type: ADME, organism-based; conditions: in vivo; summary of the method: as §1
Mus musculus [5] = experiment: Time course of Distribution of Radioactivity in Mice kidney after 3 mmol/kg dose of the Compound after 3 h; assay type: ADME, organism-based; conditions: in vivo; summary of the method: as §1
Mus musculus [6] = experiment: Urinary Metabolic (3-methoxy-N-methylacetaminophen) profile in the mouse 24 hr after dose of 3 mmol/kg of the compound; assay type: ADME, organism-based, Urine; conditions: in vivo
Mus musculus [7] = experiment: Urinary Metabolic (Acetaminophen) profile in the mouse 24 h after dose of 3 mmol/kg of the compound; assay type: ADME, organism-based, Urine; conditions: in vivo
Mus musculus [8] = experiment: Urinary Metabolic (N-methylacetaminophen) profile in the mouse 24 hr after dose of 3 mmol/kg of the compound; assay type: ADME, organism-based, Urine; conditions: in vivo
Mus musculus [9] = experiment: Time course of Distribution of Radioactivity in Mice brain after 3 mmol/kg dose of the Compound after 1 h; assay type: ADME, organism-based; conditions: in vivo; summary of the method: as §1
Mus musculus [10] = experiment: Time course of Distribution of Radioactivity in Mice brain after 3 mmol/kg dose of the Compound after 24 h; assay type: ADME, organism-based; conditions: in vivo; summary of the method: as §1
Mus musculus [11] = experiment: Time course of Distribution of Radioactivity in Mice brain after 3 mmol/kg dose of the Compound after 3 h; assay type: ADME, organism-based; conditions: in vivo; summary of the method: as §1
Mus musculus [12] = experiment: Time course of Distribution of Radioactivity in Mice feces after 3 mmol/kg dose of the Compound after 1 hr; assay type: ADME, organism-based; conditions: in vivo; summary of the method: as §1
Mus musculus [13] = experiment: Time course of Distribution of Radioactivity in Mice feces after 3 mmol/kg dose of the Compound after 24 h; assay type: ADME, organism-based; conditions: in vivo; summary of the method: as §1
Mus musculus [14] = experiment: Time course of Distribution of Radioactivity in Mice feces after 3 mmol/kg dose of the Compound after 3 h; assay type: ADME, organism-based; conditions: in vivo; summary of the method: as §1
Mus musculus [15] = experiment: Time course of Distribution of Radioactivity in Mice intestine after 3 mmol/kg dose of the Compound after 24 h; assay type: ADME, organism-based; conditions: in vivo; summary of the method: as §1
Mus musculus [16] = experiment: Time course of Distribution of Radioactivity in Mice intestine after 3 mmol/kg dose of the Compound after 3 h; assay type: ADME, organism-based; conditions: in vivo; summary of the method: as §1
Mus musculus [17] = experiment: Time course of Distribution of Radioactivity in Mice intestine after 3 mmol/kg dose of the Compound after 1 h; assay type: ADME, organism-based; conditions: in vivo; summary of the method: as §1
Mus musculus [18] = experiment: Time course of Distribution of Radioactivity in Mice lungs/heart after 3 mmol/kg dose of the Compound after 1 h; assay type: ADME, organism-based, Lung; conditions: in vivo; summary of the method: as §1
Mus musculus [19] = experiment: Time course of Distribution of Radioactivity in Mice lungs/heart after 3 mmol/kg dose of the Compound after 24 h; assay type: ADME, organism-based, Lung; conditions: in vivo; summary of the method: as §1
Mus musculus [20] = experiment: Time course of Distribution of Radioactivity in Mice lungs/heart after 3 mmol/kg dose of the Compound after 3 h; assay type: ADME, organism-based, Lung; conditions: in vivo; summary of the method: as §1
Mus musculus [21] = experiment: Time course of Distribution of Radioactivity in Mice spleen after 3 mmol/kg dose of the Compound after 1 h; assay type: ADME, organism-based; conditions: in vivo; summary of the method: as §1
Mus musculus [22] = experiment: Time course of Distribution of Radioactivity in Mice spleen after 3 mmol/kg dose of the Compound after 24 h; assay type: ADME, organism-based; conditions: in vivo; summary of the method: as §1
Mus musculus [23] = experiment: Time course of Distribution of Radioactivity in Mice spleen after 3 mmol/kg dose of the Compound after 3 h; assay type: ADME, organism-based; conditions: in vivo; summary of the method: as §1
Mus musculus [24] = experiment: Time course of Distribution of Radioactivity in Mice stomach after 3 mmol/kg dose of the Compound after 1 h; assay type: ADME, organism-based; conditions: in vivo; summary of the method: as §1
Mus musculus [25] = experiment: Time course of Distribution of Radioactivity in Mice stomach after 3 mmol/kg dose of the Compound after 24 h; assay type: ADME, organism-based; conditions: in vivo; summary of the method: as §1
Mus musculus [26] = experiment: Time course of Distribution of Radioactivity in Mice Liver after 3 mmol/kg dose of the Compound after 1 h; assay type: ADME, organism-based; conditions: in vivo; summary of the method: as §1
Mus musculus [27] = experiment: Time course of Distribution of Radioactivity in Mice Urine after 3 mmol/kg dose of the Compound after 1 h; assay type: ADME, organism-based; conditions: in vivo; summary of the method: as §1
Mus musculus [28] = experiment: Time course of Distribution of Radioactivity in Mice Urine after 3 mmol/kg dose of the Compound after 24 h; assay type: ADME, organism-based; conditions: in vivo; summary of the method: as §1
Mus musculus [29] = experiment: Time course of Distribution of Radioactivity in Mice Urine after 3 mmol/kg dose of the Compound after 3 h; assay type: ADME, organism-based; conditions: in vivo; summary of the method: as §1
Mus musculus [30] = experiment: Time course of Distribution of Radioactivity in Mice blood after 3 mmol/kg dose of the Compound after 1 h; assay type: ADME, organism-based; conditions: in vivo; summary of the method: as §1
Mus musculus [31] = experiment: Time course of Distribution of Radioactivity in Mice blood after 3 mmol/kg dose of the Compound after 24 h; assay type: ADME, organism-based; conditions: in vivo; summary of the method: as §1
Mus musculus [32] = species on record: Mus musculus; experiment: Analgesic activity determined in mice using the Bradykinin-induced Writhing test; assay type: organism-based
Summary of the method: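 Male CD1 mice (15–20 g), test drug given orally 15 min before bradykinin ip (4 μg in 0.2 mL sterile water), then a second bradykinin injection (0.2 μg/0.1 mL) 15 min later. Writhing was scored over the next 10 min, with control groups of 10 mice. ED50 was derived by log-probit analysis from at least five doses, with 95% limits.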

Mus musculus [33] = experiment: (§2) Hepatotoxicity in Swiss-Webster Mice Caused by compound at 500 mg/kg (i.p.) dose; assay type: functional; conditions: route intraperitoneal
Summary of the method: (§3)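 Male Swiss-Webster mice (20 g), groups of 10, were given a single ip dose of drug in saline with no pretreatment. Survivors were decapitated at 24 h and counted. Plasma ALT was measured, and liver sections (formalin-fixed, paraffin, H&E) were scored for necrosis severity in survivors. Values are means ± SE.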

Mus musculus [34] = experiment: as §2; assay type: functional, organism-based; design: dose 500 mg/kg
Summary of the method: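 Male Swiss-Webster mice (20 g), groups of 10, dosed ip in saline; some groups pretreated with phenobarbital (80 mg/kg ip at 72, 60, 48, 24 h), cobaltous chloride (30 mg/kg ip at 48, 36, 24, 12 h) or neat piperonyl butoxide (1360 mg/kg ip, 30 min before). Survivors killed at 24 h; plasma ALT measured, liver H&E sections scored for necrosis; means ± SE.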

Mus musculus [35] = experiment: Hepatotoxicity in Swiss-Webster Mice Caused by compound at 500 mg/kg (i.p.) dose; 9/10; assay type: functional; conditions: route intraperitoneal; summary of the method: as §3
Mus musculus [36] = experiment: Time course of Distribution of Radioactivity in Mice blood after 3 mmol/kg dose of the Compound after 3 h; assay type: ADME, organism-based; conditions: in vivo; summary of the method: as §1
Mus musculus [37] = experiment: Time course of Distribution of Radioactivity in Mice stomach after 3 mmol/kg dose of the Compound after 3 h; assay type: ADME, organism-based; conditions: in vivo; summary of the method: as §1
Mus musculus [38] = experiment: Time course of Distribution of Radioactivity in Mice Liver after 3 mmol/kg dose of the Compound after 24 h; assay type: ADME, organism-based; conditions: in vivo; summary of the method: as §1
Mus musculus [39] = experiment: Hepatotoxicity in Swiss-Webster Mice Caused by compound at 1000 mg/kg (i.p.) dose; 5/10; conditions: route intraperitoneal

CC(=O)N(C)c1ccc(O)cc1
Administered dose (Mus musculus [1]): 0.6%
Radioactivity (Mus musculus [2]): 0.6 nM equiv (mg of tissue)-1
Radioactivity (Mus musculus [3]): 3.73 nM equiv (mg of tissue)-1
Radioactivity (Mus musculus [4]): 0.05 nM equiv (mg of tissue)-1
Radioactivity (Mus musculus [5]): 0.49 nM equiv (mg of tissue)-1
Administered dose (Mus musculus [6]): 13.7%
Administered dose (Mus musculus [7]): 1.9%
Administered dose (Mus musculus [8]): 78.9%
Radioactivity (Mus musculus [9]): 1.03 nM equiv (mg of tissue)-1
Radioactivity (Mus musculus [10]): 0.01 nM equiv (mg of tissue)-1
Radioactivity (Mus musculus [11]): 0.05 nM equiv (mg of tissue)-1
Radioactivity (Mus musculus [12]): 0.03 nM equiv mg-1
Radioactivity (Mus musculus [13]): 74.5 nM equiv mg-1
Radioactivity (Mus musculus [14]): 3.17 nM equiv mg-1
Radioactivity (Mus musculus [15]): 0.61 nM equiv (mg of tissue)-1
Radioactivity (Mus musculus [16]): 1.52 nM equiv (mg of tissue)-1
Radioactivity (Mus musculus [17]): 2.17 nM equiv (mg of tissue)-1
Radioactivity (Mus musculus [18]): 1.78 nM equiv (mg of tissue)-1
Radioactivity (Mus musculus [19]): 0.03 nM equiv (mg of tissue)-1
Radioactivity (Mus musculus [20]): 0.13 nM equiv (mg of tissue)-1
Radioactivity (Mus musculus [21]): 1.58 nM equiv (mg of tissue)-1
Radioactivity (Mus musculus [22]): 0.03 nM equiv (mg of tissue)-1
Radioactivity (Mus musculus [23]): 0.13 nM equiv (mg of tissue)-1
Radioactivity (Mus musculus [24]): 0.21 nM equiv (mg of tissue)-1
Radioactivity (Mus musculus [25]): 0.08 nM equiv (mg of tissue)-1
Radioactivity (Mus musculus [26]): 3.16 nM equiv (mg of tissue)-1
Radioactivity (Mus musculus [27]): 7.67 nM equiv (ml of urine)-1
Radioactivity (Mus musculus [28]): 6978 nM equiv (ml of urine)-1
Radioactivity (Mus musculus [29]): 3200 nM equiv (ml of urine)-1
Radioactivity (Mus musculus [30]): 1855 nM equiv (ml of blood)-1
Radioactivity (Mus musculus [31]): 14.6 nM equiv (ml of blood)-1
ED50 (Mus musculus [32]): > 200 mg/kg
Hepatic necrosis in survivors (Mus musculus [33]): 0
Plasma ALT at 24 h (Mus musculus [34]): 27 mU ml-1 and 32 mU ml-1
Survivors at 24 h (Mus musculus [35]): 9
Radioactivity (Mus musculus [36]): 501 nM equiv (ml of blood)-1
Radioactivity (Mus musculus [37]): 0.87 nM equiv (mg of tissue)-1
Radioactivity (Mus musculus [38]): 0.05 nM equiv (mg of tissue)-1
Survivors at 24 h (Mus musculus [39]): 5
